Rows were chosen to be rich in hits. Some 5.9% of all compounds tested hit in one or more screens of this group.
GASC1 inh: inhibitors of GASC-1 (KDM4C) histone demethylase, primary screen, biochemical, single concentration HTS; Lysine-specific demethylase 4C (Homo sapiens), Q9H3R0; AID 720574, 2013; GST-KDM4C 2-372, H3K9me3 peptide, LANCE TR-FRET; inhibition, % at 12.5 µM; 96,000 compounds, 0.15% hits;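 active means mean replicate inhibition above about 25%, with at least 55% of replicates also reaching it, limit read from the data, passing the limit was not always enough; inconclusive means only one of those two conditions met; inactive means neither condition met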
Target sequence (Q9H3R0 2-372 limits assumed): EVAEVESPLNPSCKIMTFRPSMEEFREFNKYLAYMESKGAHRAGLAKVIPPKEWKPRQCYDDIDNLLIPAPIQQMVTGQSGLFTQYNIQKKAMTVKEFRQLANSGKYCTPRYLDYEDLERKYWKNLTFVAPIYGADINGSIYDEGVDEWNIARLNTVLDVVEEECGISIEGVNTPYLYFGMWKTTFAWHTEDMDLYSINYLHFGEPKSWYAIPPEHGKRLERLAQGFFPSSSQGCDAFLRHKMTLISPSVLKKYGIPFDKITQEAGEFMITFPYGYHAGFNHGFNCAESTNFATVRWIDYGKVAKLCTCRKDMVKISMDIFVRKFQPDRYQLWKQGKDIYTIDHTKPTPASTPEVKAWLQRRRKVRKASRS
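System: N-terminal GST-fused human GASC-1 (KDM4C) fragment, residues 2-372; amount: enzyme final amount 10 nM; incubation: reaction 30 min RT, detection step 1 h RT; medium: HEPES buffer, pH 7.5, plus ascorbate; technique: LANCE TR-FRET, Eu antibody, ULight-streptavidin, EDTA, ex 340 nm, em 618/671 nm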
IDH1 R132H inh: inhibitors of IDH1 R132H reductase, primary screen, biochemical, plate reader, single point; Isocitrate dehydrogenase [NADP] cytoplasmic (Homo sapiens), O75874; diaphorase/resazurin fluorescence, 60 min; inhibition, % at 10 µM; 70,000 compounds, 0.18% hits; in the data active means inhibition above about 34%; inconclusive means no clear call, values can overlap the other calls; inactive means below about 11%
T cruzi growth-1: T. cruzi intracellular proliferation inhibitors, primary screen, cell-based, beta-gal Tulahuen parasites, NIH3T3 host, luminescence; 77,000 compounds, 5.9% hits; T. cruzi beta-gal in NIH3T3, GalScreen luminescence, 90 h; inhibition, % at 8.34 µM;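 active means mean inhibition above about 93%, with at least 55% of replicates each passing it, limit read from the data, passing the limit was not always enough; inconclusive means only one of those two conditions holds; inactive means neither condition holds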
Pf Dd2 inh: P. falciparum Dd2 growth inhibitors, primary screen, SYBR Green fluorescence, single dose replicates | 72 h; stronger effect = lower value | 94,000 compounds, 2.3% hits | activity change, % at 10 µM; in the data active means activity change below about -80%; inconclusive means no clear call, values can overlap the other calls
T cruzi growth-2: T. cruzi intracellular proliferation inhibitors, confirmation, cell-based, NIH3T3 host, beta-gal parasite, luminescence, cherry-pick. T. cruzi beta-gal in NIH3T3, GalScreen luminescence, 90 h. shares compounds with T cruzi growth-1. inhibition, % at 8.35 µM. 5,600 compounds, 72% hits;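 active means mean replicate inhibition above about 95% and at least 55% of replicates individually reaching it, limit read from the data; inconclusive means only one of the two criteria is met; inactive means neither criterion is met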
T cruzi growth-3: inhibitors of intracellular T. cruzi replication, confirmation, NIH3T3 host cells, beta-gal parasites, cherry-pick, set 2. shares compounds with T cruzi growth-1. T. cruzi beta-gal in NIH3T3, GalScreen luminescence, 90 h. inhibition, % at 2.09 µM. 5,600 compounds, 21% hits;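 active means mean inhibition above about 95%, with at least 55% of replicates also reaching it, limit read from the data; inconclusive means meets just one of the two conditions; inactive means meets neither condition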
NIH3T3 tox: cytotoxicity in mouse NIH/3T3 fibroblasts, confirmation, cytotoxicity control for T. cruzi proliferation inhibitor project, cell-based, cherry-pick, single point; cytotoxicity (signal decrease), % at 8.35 µM; shares compounds with T cruzi growth-1; NIH/3T3 viability, CellTiter-Glo ATP luminescence, 90 h; 5,600 compounds, 14% hits; AID 651742, 2012;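 active means mean signal decrease across replicates above about 35% based on untreated-well scatter, with enough replicates individually passing, limit read from the data; inconclusive means no rule stated though some were filed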
3T3 cytotox 2: NIH/3T3 fibroblast cytotoxicity, confirmation, cytotoxicity control, cell-based, cherry-pick, single point, set 2; inhibition, % at 24.9 µM; AID 651744, 2012; shares compounds with T cruzi growth-1; NIH/3T3 viability, CellTiter-Glo ATP luminescence, 90 h; 5,600 compounds, 56% hits;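 active means mean loss of cell viability signal at or above a set limit, and enough replicates individually reaching it; inconclusive means meets only the mean limit or only the replicate share; inactive means meets neither condition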
A number is an active result; n = inactive; u = inconclusive; x = not tested or not shown.

SMILES	GASC1 inh	IDH1 R132H inh	T cruzi growth-1	Pf Dd2 inh	T cruzi growth-2	T cruzi growth-3	NIH3T3 tox	3T3 cytotox 2
COc1cccc(-c2ccc3c(c2)O[C@@H](CN(C)C(=O)C2CC2)[C@H](C)CN([C@@H](C)CO)S3(=O)=O)c1	n	x	n	n	x	x	x	x
C[C@H](CO)N1C[C@H](C)[C@@H](CN(C)C(=O)C2CCCCC2)Oc2cc(C#CCN(C)C)ccc2S1(=O)=O	n	x	x	n	x	x	x	x
CC1CCC2(OC1)OC1CC3C4CC=C5C[C@@H](O)CC(O)[C@]5(C)C4CC[C@]3(C)C1C2C (stereo not given in full)	x	n	x	x	x	x	x	x
COc1cccc(NC(=O)N(C)C[C@@H]2Oc3cc(-c4ccccc4OC)ccc3S(=O)(=O)N([C@H](C)CO)C[C@H]2C)c1	n	x	x	n	x	x	x	x
C[C@@H]1CN([C@@H](C)CO)C(=O)c2cccc(NC(=O)c3ccc(-c4nccs4)cc3)c2O[C@@H]1CN(C)C(=O)Nc1ccc(C(F)(F)F)cc1	n	n	u	n	108	n	n	98
C[C@@H]1CN([C@H](C)CO)C(=O)c2cc(N(C)C)ccc2O[C@@H](C)CCCCO[C@H]1CN(C)C(=O)Nc1ccc(C(F)(F)F)cc1	n	x	n	n	x	x	x	x
CCS(=O)(=O)N1CCCCN2[C@H](C1)[C@@H](c1ccc(C#Cc3ccccn3)cc1)[C@@H]2CO	n	x	n	n	x	x	x	x
COc1ccc(NC(=O)Nc2ccc3c(c2)CC(=O)N([C@H](C)CO)C[C@@H](C)[C@@H](CN(C)Cc2ccc(C(=O)Nc4ccccc4N)cc2)O3)cc1	n	n	x	n	x	x	x	x
COc1cccc(-c2ccc3c(c2)O[C@@H](CN(C)C(=O)C2CCCCC2)[C@H](C)CN([C@H](C)CO)S3(=O)=O)c1	n	x	105	n	96	n	n	91
O=C(Nc1cc(F)ccc1F)N1CCCCN2[C@@H](CO)[C@H](c3ccc(-c4cncnc4)cc3)[C@@H]2C1	n	x	98.1	n	n	n	n	n
C[C@H]1CN([C@@H](C)CO)C(=O)c2cccc(NC(=O)c3ccc(-c4nccs4)cc3)c2O[C@@H]1CN(C)Cc1ccc(-c2ccccc2)cc1	n	n	99	-84	107	n	n	n
C[C@H](CO)N1C[C@H](C)[C@@H](CN(C)C(=O)CN(C)C)Oc2cc(C#CCC3CCCC3)ccc2S1(=O)=O	n	n	n	n	x	x	x	x
COc1ccc(S(=O)(=O)N(C)C[C@H]2Oc3cc(C#CC4CC4)ccc3S(=O)(=O)N([C@@H](C)CO)C[C@H]2C)cc1	n	x	110	n	109	u	n	57
C[C@@H]1CN([C@H](C)CO)S(=O)(=O)c2ccc(C3=CCCC3)cc2O[C@H]1CN(C)Cc1ccccc1	n	n	n	n	x	x	x	x
O=C(C1CCC1)N1CCCCN2[C@@H](CO)[C@@H](c3ccc(C#CC4CCCC4)cc3)[C@@H]2C1	x	x	n	n	x	x	x	x
COc1cc([N+](=O)[O-])ccc1NC(=S)NC(=O)COc1ccc(C)cc1	x	n	x	x	x	x	x	x
COCC#Cc1ccc([C@@H]2[C@H]3CN(S(=O)(=O)c4ccc(OC)cc4)CCCCN3[C@H]2CO)cc1	n	x	99	n	100	n	n	31
O=C(O)CCCCCC(=O)N/N=C/c1ccc(F)cc1	x	n	x	x	x	x	x	x
C[C@H]1CN([C@@H](C)CO)S(=O)(=O)c2ccc(C#CC3CC3)cc2O[C@H]1CN(C)C(=O)c1ccncc1	n	n	109.5	n	96.4	n	n	30.1
C[C@@H]1CN([C@H](C)CO)C(=O)c2cccc(NC(=O)NC3CCCCC3)c2O[C@@H]1CN(C)Cc1ccc(-c2ccccc2)cc1	n	x	115	n	101	n	n	u
CC(C)NC(=O)Nc1ccc2c(c1)C(=O)N([C@H](C)CO)C[C@@H](C)[C@H](CN(C)C(=O)Nc1ccc(C(F)(F)F)cc1)OCCCC[C@@H](C)O2	n	x	n	n	x	x	x	x
N#C[C@@H]1[C@@H](c2ccc(C#CC3(O)CCCC3)cc2)[C@@H](CO)N1C(=O)C1CCCCC1	n	x	97	n	110	n	n	u
O=S(=O)(c1ccccc1)N1CCCCN2[C@H](CO)[C@H](c3ccc(C#Cc4cccnc4)cc3)[C@@H]2C1	n	x	102	n	107	n	n	35
C[C@@H]1CN([C@@H](C)CO)S(=O)(=O)c2ccc(-c3ccccc3F)cc2O[C@@H]1CN(C)Cc1cccnc1	n	n	100.6	n	104.9	n	68.9	71.3
COc1ccc2c3c(n(C)c2c1)[C@H](CO)N(Cc1ccccc1OC)CC31CCN(CC2CC2)CC1	x	x	x	n	x	x	x	x
SMILES	GASC1 inh	IDH1 R132H inh	T cruzi growth-1	Pf Dd2 inh	T cruzi growth-2	T cruzi growth-3	NIH3T3 tox	3T3 cytotox 2
COC(=O)[C@H]1[C@H](CO)[C@H]2Cn3c(ccc(-c4ccc(F)cc4)c3=O)[C@H]2N1C(=O)C1CC1	n	x	n	n	x	x	x	x
C[C@@H]1CCCCO[C@@H](CN(C)C(=O)C2CCCCC2)[C@@H](C)CN([C@H](C)CO)C(=O)c2cc(NC(=O)Nc3ccc(C(F)(F)F)cc3)ccc2O1	n	x	117	n	n	n	n	26
COc1ccc(-c2ccc([C@H]3[C@@H](CO)N4CCCCN(S(=O)(=O)c5cccs5)C[C@H]34)cc2)cc1	n	x	105	n	106	n	n	105
C[C@@H]1CCCCO[C@@H](CN(C)C(=O)NC2CCCCC2)[C@@H](C)CN([C@@H](C)CO)C(=O)c2cc(NS(=O)(=O)c3ccc(Cl)cc3)ccc2O1	n	n	99	n	103	n	n	n
Cc1ccc(S(=O)(=O)N2CC[C@@H]3[C@H](CO)Nc4ccc(C#Cc5ccccc5F)cc4[C@@H]32)cc1	n	x	n	n	x	x	x	x
COc1ccc(C#Cc2ccc3c(c2)O[C@H](CN(C)C(=O)Nc2cccc(OC)c2)[C@H](C)CN([C@H](C)CO)S3(=O)=O)cc1	n	x	98	n	105	111	n	n
CCCNC(=O)[C@@H]1[C@@H](CO)[C@@H]2Cn3c(ccc(-c4ccccc4)c3=O)[C@@H]2N1C(=O)C1CCC1	n	x	102	n	n	n	n	n
CCCN(C)C[C@H]1OCCCC[C@@H](C)Oc2ccc(NC(=O)c3ccccc3)cc2C(=O)N([C@H](C)CO)C[C@H]1C	n	x	n	n	x	x	x	x

Bioassay records as filed in PubChem BioAssay.
